In ChEMBL document CHEMBL5678806, “NMS-P937, an orally available, specific small-molecule polo-like kinase 1 inhibitor with antitumor activity in solid and hematologic malignancies” (Mol Cancer Ther, 2012):
Calls of active or inactive are those of the source. The calls are words filed in the database; no cut-off is given here.

Assays:
[1] = molecular target: Serine/threonine-protein kinase DCLK2 (Homo sapiens) (UniProt Q8N568); test: Inhibition of N-terminal 6His-tagged recombinant human DCAMKL2 (376 to end residues) expressed in baculovirus infected Sf21 cells assessed as residual activity at 1 uM relative to control
Chain of Serine/threonine-protein kinase DCLK2 (Homo sapiens) (Q8N568 whole entry): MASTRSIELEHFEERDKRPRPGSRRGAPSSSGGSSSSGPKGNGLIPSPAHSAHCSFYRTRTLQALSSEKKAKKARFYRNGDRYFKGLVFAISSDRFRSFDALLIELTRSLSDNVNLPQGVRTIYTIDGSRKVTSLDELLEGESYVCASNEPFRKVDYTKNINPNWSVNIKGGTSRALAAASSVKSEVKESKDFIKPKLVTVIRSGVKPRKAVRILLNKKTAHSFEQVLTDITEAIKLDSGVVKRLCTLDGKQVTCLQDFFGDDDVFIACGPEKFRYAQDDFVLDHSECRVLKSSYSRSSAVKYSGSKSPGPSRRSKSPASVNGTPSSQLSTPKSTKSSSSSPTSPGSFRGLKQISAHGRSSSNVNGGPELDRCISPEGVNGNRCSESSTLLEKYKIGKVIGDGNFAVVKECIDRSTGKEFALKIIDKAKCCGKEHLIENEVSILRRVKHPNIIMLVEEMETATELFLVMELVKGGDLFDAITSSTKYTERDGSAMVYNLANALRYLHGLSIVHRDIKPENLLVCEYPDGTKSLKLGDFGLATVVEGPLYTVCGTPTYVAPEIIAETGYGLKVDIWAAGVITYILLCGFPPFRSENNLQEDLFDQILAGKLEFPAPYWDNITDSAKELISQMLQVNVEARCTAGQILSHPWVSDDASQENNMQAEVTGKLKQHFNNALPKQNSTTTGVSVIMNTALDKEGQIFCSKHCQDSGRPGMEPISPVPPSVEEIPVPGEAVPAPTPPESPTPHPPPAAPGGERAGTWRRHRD

[2] = molecular target: Serine/threonine-protein kinase MARK2 (Homo sapiens) (UniProt Q7KZI7); test: Inhibition of N-terminal His6-tagged recombinant full-length human PAR-1Balpha expressed in baculovirus infected Sf21 cells assessed as residual activity at 1 uM relative to control
SAOS-2 = test: Antiproliferative activity against human SAOS-2 cells assessed as inhibition of cell growth incubated for 72 hrs by cell-titer glo assay; type: functional, cell-based; conditions: SAOS-2, 72 h
Method in brief: (§1)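 Cells from ATCC or ECACC, kept in supplier-recommended medium with 1% penicillin-streptomycin at 37°C, 5% CO₂. Seeded at 10,000–30,000/cm² (adherent) or 100,000/mL (nonadherent) in medium with 10% fetal calf serum. Dosed after 24 h in duplicate with serial dilutions. Viable cells read by CellTiter-Glo 72 h later. IC50 from sigmoidal fit. At least two independent experiments.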

LP-1 = test: Antiproliferative activity against human LP-1 cells assessed as inhibition of cell growth incubated for 72 hrs by cell-titer glo assay; type: functional, cell-based; conditions: LP-1, 72 h
Method in brief: (§2)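 Cells seeded at 10,000–30,000/cm² (adherent) or 100,000/mL (nonadherent) in medium with 10% fetal calf serum; after 24 h, treated in duplicate with serial dilutions for 72 h. Viable cell number read by CellTiter-Glo luminescence; IC50 from sigmoidal fit; at least two independent experiments.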

A2780 = test: Induction of apoptosis in human A2780 cells assessed as PARP cleavage at 0.02 to 0.2 micromol/L incubated for 24 hrs by Western blotting analysis; type: functional, cell-based; conditions: dose 0.02-0.2 µmol/L
OPM-2 = test: Antiproliferative activity against human OPM-2 cells assessed as inhibition of cell growth incubated for 72 hrs by cell-titer glo assay; type: functional, cell-based; conditions: OPM-2, 72 h; method in brief: as §1
[3] = molecular target: Rho-associated protein kinase 2 (Homo sapiens) (UniProt O75116); test: Inhibition of N-terminal His6-tagged recombinant human ROCK-II (11 to 552 residues) expressed in baculovirus infected Sf21 cells assessed as residual activity at 0.1 uM relative to control
Chain of Rho-associated protein kinase 2 (Homo sapiens) (O75116 whole entry, looked up, the tested form may be a part): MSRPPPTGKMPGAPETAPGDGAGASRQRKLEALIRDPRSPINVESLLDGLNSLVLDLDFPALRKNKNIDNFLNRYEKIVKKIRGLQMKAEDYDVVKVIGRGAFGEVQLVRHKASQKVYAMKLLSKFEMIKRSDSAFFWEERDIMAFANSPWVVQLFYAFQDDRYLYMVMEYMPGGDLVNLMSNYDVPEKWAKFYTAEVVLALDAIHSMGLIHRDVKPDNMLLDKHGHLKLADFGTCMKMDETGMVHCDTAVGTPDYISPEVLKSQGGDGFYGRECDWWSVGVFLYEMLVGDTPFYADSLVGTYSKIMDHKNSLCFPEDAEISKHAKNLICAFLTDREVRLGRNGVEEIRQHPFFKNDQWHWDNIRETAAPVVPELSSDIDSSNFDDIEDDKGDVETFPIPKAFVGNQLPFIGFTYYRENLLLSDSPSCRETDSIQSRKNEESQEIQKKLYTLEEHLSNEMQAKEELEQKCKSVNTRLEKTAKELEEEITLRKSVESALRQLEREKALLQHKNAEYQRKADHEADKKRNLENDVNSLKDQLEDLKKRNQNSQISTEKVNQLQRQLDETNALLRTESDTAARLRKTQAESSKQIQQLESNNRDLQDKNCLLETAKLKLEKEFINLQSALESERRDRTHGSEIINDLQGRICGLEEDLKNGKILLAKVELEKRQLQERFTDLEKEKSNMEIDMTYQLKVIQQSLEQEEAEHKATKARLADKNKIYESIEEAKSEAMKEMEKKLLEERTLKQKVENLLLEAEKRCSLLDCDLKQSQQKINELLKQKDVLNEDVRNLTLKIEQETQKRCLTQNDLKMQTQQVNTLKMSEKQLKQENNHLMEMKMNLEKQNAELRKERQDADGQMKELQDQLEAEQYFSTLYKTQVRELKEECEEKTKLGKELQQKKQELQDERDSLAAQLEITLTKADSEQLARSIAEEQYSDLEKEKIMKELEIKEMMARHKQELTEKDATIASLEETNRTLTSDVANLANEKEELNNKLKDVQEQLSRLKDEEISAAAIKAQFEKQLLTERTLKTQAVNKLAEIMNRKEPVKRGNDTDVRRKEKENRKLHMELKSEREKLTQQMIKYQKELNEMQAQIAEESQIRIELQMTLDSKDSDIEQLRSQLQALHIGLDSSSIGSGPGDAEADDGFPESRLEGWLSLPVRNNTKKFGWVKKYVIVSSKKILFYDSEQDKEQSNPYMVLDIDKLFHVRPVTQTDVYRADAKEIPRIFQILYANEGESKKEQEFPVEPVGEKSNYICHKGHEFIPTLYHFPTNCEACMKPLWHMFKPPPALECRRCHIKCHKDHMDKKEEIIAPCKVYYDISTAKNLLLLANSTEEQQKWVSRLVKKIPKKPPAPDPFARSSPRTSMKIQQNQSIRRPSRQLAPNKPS

[4] = Inhibition of SULU1 (unknown origin) in presence of [gamma-33P]ATP; parameters: species or system Homo sapiens
[5] = Antiproliferative activity against human MEC-1 cells assessed as inhibition of cell growth incubated for 72 hrs by cell-titer glo assay; type: functional, cell-based; conditions: MEC1, 72 h; method in brief: as §2
[6] = AUC in Beagle dog at 5 mg/kg, po by LC-MS analysis; type: ADME, organism-based, Canis lupus familiaris; conditions: in vivo
[7] = molecular target: Insulin-like growth factor 1 receptor (Homo sapiens) (UniProt P08069); test: Inhibition of N-terminal 6His-tagged recombinant human IGF-1R (959 to end residues) expressed in baculovirus infected Sf21 cells assessed as residual activity at 1 uM relative to control
UO-31 = test: Antiproliferative activity against human UO-31 cells assessed as inhibition of cell growth incubated for 72 hrs by cell-titer glo assay; type: functional, cell-based; conditions: UO-31, 72 h
NCI-H838 = test: Antiproliferative activity against human NCI-H838 cells assessed as inhibition of cell growth incubated for 72 hrs by cell-titer glo assay; type: functional, cell-based; conditions: NCI-H838, 72 h; method in brief: as §1
[8] = molecular target: Casein kinase I homolog 1 (Saccharomyces cerevisiae S288c) (UniProt P23291); test: Inhibition of yeast CK1 assessed as residual activity at 1 uM relative to control
786-0 = test: Antiproliferative activity against human 786-0 cells assessed as inhibition of cell growth incubated for 72 hrs by cell-titer glo assay; type: functional, cell-based; conditions: 786-0, 72 h
Method in brief: (§3)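 Cells seeded 10,000–30,000/cm² (adherent) or 100,000/mL (suspension) in medium with 10% fetal calf serum; after 24 h treated in duplicate with serial dilutions for 72 h. Viable cells read by CellTiter-Glo luminescence; IC50 from sigmoidal fit; at least two independent experiments.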

[9] = Half-life in Beagle dog at 5 mg/kg, iv by LC-MS analysis; type: ADME, organism-based, Canis lupus familiaris; conditions: in vivo
[10] = molecular target: Rho-associated protein kinase 1 (Homo sapiens) (UniProt Q13464); test: Inhibition of N-terminal His6-tagged recombinant human ROCK-I (17 to 535 residues) expressed in baculovirus infected Sf21 cells assessed as residual activity at 0.1 uM relative to control
Chain of Rho-associated protein kinase 1 (Homo sapiens) (Q13464 2-1354 limits assumed): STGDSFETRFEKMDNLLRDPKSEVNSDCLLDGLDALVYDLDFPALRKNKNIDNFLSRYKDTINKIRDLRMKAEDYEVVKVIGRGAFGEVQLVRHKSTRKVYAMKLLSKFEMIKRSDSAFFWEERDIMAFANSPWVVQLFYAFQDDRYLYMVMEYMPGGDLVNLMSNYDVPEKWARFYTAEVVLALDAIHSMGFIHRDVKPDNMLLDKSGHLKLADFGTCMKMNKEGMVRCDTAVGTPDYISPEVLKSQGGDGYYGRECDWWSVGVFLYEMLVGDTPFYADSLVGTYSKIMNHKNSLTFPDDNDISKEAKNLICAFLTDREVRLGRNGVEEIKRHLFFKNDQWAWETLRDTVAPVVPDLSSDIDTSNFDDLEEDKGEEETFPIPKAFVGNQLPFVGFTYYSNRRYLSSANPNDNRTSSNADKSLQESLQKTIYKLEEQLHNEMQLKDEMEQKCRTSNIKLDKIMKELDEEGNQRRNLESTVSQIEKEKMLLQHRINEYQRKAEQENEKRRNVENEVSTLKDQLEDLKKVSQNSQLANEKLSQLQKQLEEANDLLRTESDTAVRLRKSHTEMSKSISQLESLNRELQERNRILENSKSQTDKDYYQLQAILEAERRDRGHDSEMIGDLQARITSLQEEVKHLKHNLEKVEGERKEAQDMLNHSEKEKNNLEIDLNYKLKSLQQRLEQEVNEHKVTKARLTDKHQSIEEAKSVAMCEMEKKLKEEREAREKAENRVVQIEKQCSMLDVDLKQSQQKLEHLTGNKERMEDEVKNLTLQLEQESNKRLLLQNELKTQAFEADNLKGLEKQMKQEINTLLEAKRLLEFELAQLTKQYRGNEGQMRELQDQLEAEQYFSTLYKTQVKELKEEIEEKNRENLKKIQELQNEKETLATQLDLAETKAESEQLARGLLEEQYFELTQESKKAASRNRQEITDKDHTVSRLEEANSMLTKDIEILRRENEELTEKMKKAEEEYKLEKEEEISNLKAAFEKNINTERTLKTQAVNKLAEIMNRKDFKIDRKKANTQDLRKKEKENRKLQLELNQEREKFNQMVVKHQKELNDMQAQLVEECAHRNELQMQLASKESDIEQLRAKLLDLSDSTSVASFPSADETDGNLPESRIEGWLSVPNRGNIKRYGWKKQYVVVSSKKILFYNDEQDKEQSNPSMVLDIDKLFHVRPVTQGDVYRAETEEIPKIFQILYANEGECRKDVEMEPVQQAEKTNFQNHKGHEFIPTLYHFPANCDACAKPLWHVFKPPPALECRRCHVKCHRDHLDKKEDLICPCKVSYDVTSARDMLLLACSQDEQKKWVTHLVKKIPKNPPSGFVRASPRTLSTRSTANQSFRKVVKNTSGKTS

[11] = molecular target: PDPK1, 3-phosphoinositide-dependent protein kinase 1 (Homo sapiens) (UniProt O15530); test: Inhibition of N-terminal His6-tagged recombinant human PDK1 (52 to end residues) expressed in baculovirus infected Sf21 cells assessed as residual activity at 1 uM relative to control
Chain of PDPK1, 3-phosphoinositide-dependent protein kinase 1 (Homo sapiens) (O15530 whole entry, looked up): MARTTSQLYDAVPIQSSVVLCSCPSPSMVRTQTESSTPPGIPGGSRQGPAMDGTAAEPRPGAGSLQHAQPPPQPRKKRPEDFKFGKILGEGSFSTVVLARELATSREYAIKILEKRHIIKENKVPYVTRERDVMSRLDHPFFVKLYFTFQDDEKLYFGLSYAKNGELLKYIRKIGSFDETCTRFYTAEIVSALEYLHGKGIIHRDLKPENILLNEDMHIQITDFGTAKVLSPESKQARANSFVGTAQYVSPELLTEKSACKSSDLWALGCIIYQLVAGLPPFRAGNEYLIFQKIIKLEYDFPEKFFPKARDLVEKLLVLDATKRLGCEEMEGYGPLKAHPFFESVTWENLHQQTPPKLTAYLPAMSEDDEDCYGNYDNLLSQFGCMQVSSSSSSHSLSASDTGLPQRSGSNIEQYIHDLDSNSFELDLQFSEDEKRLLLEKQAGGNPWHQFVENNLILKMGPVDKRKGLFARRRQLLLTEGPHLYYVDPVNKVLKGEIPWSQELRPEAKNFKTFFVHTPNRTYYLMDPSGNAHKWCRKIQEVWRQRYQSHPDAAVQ

SK-MES-1 = test: Antiproliferative activity against human SK-MES-1 cells assessed as inhibition of cell growth incubated for 72 hrs by cell-titer glo assay; type: functional, cell-based; conditions: SK-MES-1, 72 h
[12] = molecular target: Serine/threonine-protein kinase Nek11 (Homo sapiens) (UniProt Q8NG66); test: Inhibition of 6His-tagged recombinant human full-length NEK11 expressed in baculovirus infected Sf21 cells assessed as residual activity at 0.1 uM relative to control
Chain of Serine/threonine-protein kinase Nek11 (Homo sapiens) (Q8NG66 whole entry): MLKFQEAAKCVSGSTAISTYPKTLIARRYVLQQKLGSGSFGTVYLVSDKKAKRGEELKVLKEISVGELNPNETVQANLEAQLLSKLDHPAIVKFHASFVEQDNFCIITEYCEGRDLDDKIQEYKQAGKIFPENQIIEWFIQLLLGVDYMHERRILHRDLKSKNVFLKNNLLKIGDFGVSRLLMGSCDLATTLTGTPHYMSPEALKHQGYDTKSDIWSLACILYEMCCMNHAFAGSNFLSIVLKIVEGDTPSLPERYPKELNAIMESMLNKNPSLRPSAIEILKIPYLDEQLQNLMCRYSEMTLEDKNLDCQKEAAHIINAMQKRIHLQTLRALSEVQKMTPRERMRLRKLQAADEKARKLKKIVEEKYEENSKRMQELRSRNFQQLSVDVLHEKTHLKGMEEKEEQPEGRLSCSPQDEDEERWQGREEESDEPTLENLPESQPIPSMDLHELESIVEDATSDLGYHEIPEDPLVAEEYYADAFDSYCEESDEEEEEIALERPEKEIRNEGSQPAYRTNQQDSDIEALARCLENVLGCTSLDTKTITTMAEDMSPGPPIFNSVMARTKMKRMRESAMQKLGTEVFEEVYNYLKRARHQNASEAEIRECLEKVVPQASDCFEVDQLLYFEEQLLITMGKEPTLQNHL

[13] = molecular target: Serine/threonine-protein kinase ULK3 (Homo sapiens) (UniProt Q6PHR2); test: Inhibition of N-terminal 6His-tagged recombinant human full-length ULK3 expressed in baculovirus infected Sf21 cells assessed as residual activity at 1 uM relative to control
[14] = molecular target: Cyclin-dependent kinase 4/cyclin D1 (Homo sapiens, UniProt P11802); test: Inhibition of CDK4/CycD1 (unknown origin) in presence of [gamma-33P]ATP; type: protein-complex assay
[15] = molecular target: Protein-tyrosine kinase 6 (Homo sapiens, UniProt Q13882); test: Inhibition of BRK (unknown origin) in presence of [gamma-33P]ATP
OVCAR-3 = test: Antiproliferative activity against human OVCAR-3 cells assessed as inhibition of cell growth incubated for 72 hrs by cell-titer glo assay; type: functional, cell-based; conditions: OVCAR-3, 72 h; method in brief: as §1
[16] = molecular target: G protein-coupled receptor kinase 6 (Homo sapiens) (UniProt P43250); test: Inhibition of N-terminal 6His-tagged recombinant full-length human GRK6 expressed in baculovirus infected Sf21 cells assessed as residual activity at 1 uM relative to control
1A9/ptx-22 = test: Antiproliferative activity against human 1A9/ptx-22 cells assessed as inhibition of cell growth incubated for 72 hrs by cell-titer glo assay; type: functional, cell-based; conditions: 1A9/ptx-22, 72 h; method in brief: as §3
CAKI-1 = test: Antiproliferative activity against human CAKI-1 cells assessed as inhibition of cell growth incubated for 72 hrs by cell-titer glo assay; type: functional, cell-based; conditions: CAKI-1, 72 h; method in brief: as §3
[17] = Clearance in Sprague-Dawley rat at 10 mg/kg, iv by LC-MS analysis; type: ADME, organism-based; conditions: in vivo
[18] = molecular target: Serine/threonine-protein kinase PAK 4 (Homo sapiens, UniProt O96013); test: Inhibition of PAK4 (unknown origin) in presence of [gamma-33P]ATP

## CN1CCN(c2ccc(OC(F)(F)F)c(Nc3ncc4c(n3)-c3c(c(C(N)=O)nn3CCO)CC4)c2)CC1 [ONVANSERTIB]
[1]
  Activity: 90%
[2]
  Activity: 87%
SAOS-2
  IC50: 45 nM
LP-1
  IC50: 59 nM
A2780
  Activity: Active
OPM-2
  IC50: 38 nM
[3]
  Activity: 132%
[4]
  IC50: > 10000 nM
[5]
  IC50: 112 nM
[6]
  AUC: 8.1 µM·h
[7]
  Activity: 114%
UO-31
  IC50: 1130 nM
NCI-H838
  IC50: 119 nM
[8]
  Activity: 24%
786-0
  IC50: 129 nM
[9]
  half-life: 3.9 h
[10]
  Activity: 145%
[11]
  Activity: 144%
SK-MES-1
  IC50: 367 nM
[12]
  Activity: 114%
[13]
  Activity: 127%
[14]
  IC50: > 10000 nM
[15]
  IC50: > 10000 nM
OVCAR-3
  IC50: 41 nM
[16]
  Activity: 93%
1A9/ptx-22
  IC50: 65 nM
CAKI-1
  IC50: 515 nM
[17]
  clearance: 20.6 mL/min/kg
[18]
  IC50: > 10000 nM
